# FAS TE block: FAS thioesterase domain inhibitors, primary screen, biochemical, fluorescence intensity, uHTS. Fatty acid synthase (Homo sapiens), P49327. recombinant FAS-TE, OMFH fluorogenic substrate, fluorescence endpoint. inhibition, % at 15 µM. hit rate 0.67% among 360,000. AID 602261, 2012;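 active = compounds whose normalised, plate-corrected inhibition of enzyme fluorescence in the single-dose primary screen is 50% or more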;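 also: 0% = DMSO with enzyme and 100% = substrate without enzyme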
# RanGTP-Impb inh: inhibitors of RanGTP-importin-beta interaction, primary screen, biochemical, FRET, CFP-Ran, YFP-importin-beta, homogeneous; cell-free CFP-Ran/YFP-importin-beta FRET ratio; inhibition, % (no concentration beside the values); hit rate 1.1% among 300,000; AID 2216, 2009;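 active = more than half of the replicate wells show a fall in the fluorescence ratio signal beyond about 16%, limit read from the data, passing the limit was not always enough; inconclusive = exactly half of the replicate wells pass the set limit; inactive = fewer than half of replicates pass the limit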;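 also: 0% = DMSO wells and 100% = Ran loaded with GDP instead of GTP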
# Runt-SMMHC FRET: inhibitors of RUNX1 Runt–CBFb-SMMHC binding, primary screen, biochemical, FRET, Cerulean-Runt, Venus-CBFb-SMMHC, uHTS | Cerulean-Runt/Venus-CBFb-SMMHC FRET ratio 530/480, 1 h | AID 1434, 2008 | hit rate 0.74% among 220,000 | inhibition, % at 20 µM | Runt-related transcription factor 1 (Homo sapiens) + Core-binding factor subunit beta …;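 active = mean inhibition across duplicate retests at 20 µM reaching about 50%, limit read from the data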;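 also: 0% = DMSO wells and 100% = wells with excess untagged CBFb-SMMHC; inhibitors lower the FRET ratio by blocking Runt binding to CBFb-SMMHC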
# m-calpain inh: inhibitors of pig calpain II, primary screen, biochemical, fluorogenic peptide substrate, 1536-well | purified calpain II, 30 min | inhibition, % at 16 µM | hit rate 0.37% among 220,000 | AID 1236, 2008;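 active = inhibition above about 50%, limit read from the data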
# Runt-CBFb FRET: inhibitors of RUNX1 Runt–CBFb binding, primary screen, biochemical, FRET, Cerulean-Runt, Venus-CBFb, uHTS | Cerulean-Runt/Venus-CBFb FRET ratio 530/480, 1 h | inhibition, % at 20 µM | hit rate 0.46% among 220,000 | Runt-related transcription factor 1 (Homo sapiens) + Core-binding factor subunit beta … | AID 1496, 2009;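 active = inhibition over about 50% at 20 µM in the single-dose screen, limit read from the data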;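 also: 0% = DMSO wells and 100% = excess unlabeled CBFb competitor control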
#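 Reagent – Venus-CBFb binding partner, 100 nM · Assay system – Cerulean-tagged RUNX1 Runt domain (FRET donor) fusion protein · Input – 100 nM per protein · Incubation – two 1 h room-temperature incubations shielded from light · Measured by – FRET fluorescence · Medium – Tris buffer pH 7.5 with salts and BSA · Benchmarks – unlabeled CBFb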
# FAS-TE inh conf: FAS thioesterase domain inhibitors, confirmation, biochemical, fluorescence intensity, single concentration; shares compounds with FAS TE block; recombinant FAS-TE, OMFH fluorogenic substrate; inhibition, % at 15 µM; hit rate 45% among 2,300; AID 624325, 2012;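 active = compounds inhibiting the enzyme by at least 50% at 15 µM in any one of the replicates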;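 also: 0% = enzyme with DMSO only and 100% = wells lacking enzyme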
# The depositor's hits bear a star; ? = inconclusive; . = not tested or not shown. The list is not random: actives were taken first. Their share in the collection is about 2.1%.
SMILES,FAS TE block,RanGTP-Impb inh,Runt-SMMHC FRET,m-calpain inh,Runt-CBFb FRET,FAS-TE inh conf
COc1ccc(/C=C(/NC(=O)c2ccc([N+](=O)[O-])cc2)C(=O)NC(C)(C)C)cc1,70*,-1,1,-12,2,55*
CC(=O)c1cccc2c1OC(C)C(=O)N2Cc1ccc(Cl)cc1 (stereo unspecified),57*,.,.,.,.,62*
CN(C)S(=O)(=O)c1ccc(N2CCCC2)c(C(=O)Nc2nc(-c3ccc(F)cc3)cs2)c1,56*,1,1,-2,-4,24
Cc1cccnc1NC(=O)CCc1c[nH]c2ccccc12,-2,1,.,.,.,.
C[C@]12CCC[C@H](O1)[C@H]([C@@H](O)c1ccccc1)O2,-13,.,.,.,.,.
O=C(Nc1ccccc1)C(Cl)C(=O)c1ccccc1 (stereo unspecified),51*,6,.,.,.,40
Cc1ccc(C(=O)Nc2c(C(=O)N3CCOCC3)cnn2-c2ccccc2)cc1,3,4,-10,-4,0,.
COc1cc(C2C(C#N)=C(N)N(Nc3ccccc3)C3=C2C(=O)CC(C)(C)C3)ccc1OCc1cccc(F)c1 (stereo unspecified),28,8,14,-107,5,.
Cc1cc(NC(=O)C(C)SCC(=O)N(C)CC(=O)Nc2ccccc2Br)no1 (stereo unspecified),-5,2,.,.,.,.
O=C1NC(Cc2ccc(O)cc2)c2nc3cc(F)c(F)cc3c(=O)n2-c2cc3ccccc3cc21 (stereo unspecified),18,.,.,.,.,.
COCCN(CCOC)Cc1cc(=O)oc2cc(C)c(Cl)cc12,-1,.,.,.,.,.
COc1ccc(S(=O)(=O)N2CCOCC2)cc1NC(=O)c1cccc2c(=O)c(C)c(-c3ccccc3)oc12,93*,1,2,-93,-3,27
CCN(C(=O)COC(=O)c1oc2ccc(OC)cc2c1C)C1CCS(=O)(=O)C1 (stereo unspecified),-6,.,.,.,.,.
O=C(c1cc2ccccc2cc1O)N1CCN(c2ccc([N+](=O)[O-])cc2)CC1,9,1,.,.,.,.
CN(C)C(=O)CCc1ccc2c3c([nH]c2c1)[C@]1(C)[C@@H](C(=O)N2CCCCC2)C[C@H](CC(=O)NCCCn2ccnc2)C(=O)N1CC3,-9,.,.,.,.,.
O=C1NC(Cc2ccccc2)c2nc3ccccc3c(=O)n2-c2cc3ccccc3cc21 (stereo unspecified),70*,.,.,.,.,-2
O=C(/C=C/c1ccc([N+](=O)[O-])cc1)NCCc1ccc(F)cc1,23,5,2,-21,-2,.
COc1ccc2c(c1)OC[C@H]1[C@H]2N2C(=O)c3ccc(C)cc3NC(=O)[C@@]2(C)[C@H]1c1ccccc1,90*,.,.,.,.,40
COc1cc(/C=N/NC(=O)c2cncc(Br)c2)cc([N+](=O)[O-])c1O,58*,-7,-11,13,-2,70*
CN(Cc1ccccc1)C(=O)c1ccc(NC(=O)Cc2ccc(NC(=O)C3CCCN(S(=O)(=O)c4cccc([N+](=O)[O-])c4)C3)cc2)cc1 (stereo unspecified),59*,.,.,.,.,5
O=C(NC12CC3CC(CC(C3)C1)C2)c1cc([N+](=O)[O-])ccc1N1CCOCC1,51*,3,1,15,0,39*
COc1ccc(Nc2cc(C)c3ccc(O)cc3n2)cc1,-6,7,2,4,12,.
CC(C)(C)C(=O)Nc1ccc(C(=O)N/N=C/c2ccccc2OC(=O)c2ccc(Cl)cc2)cc1,76*,2,-4,-33,-1,12
N#Cc1ccc2[nH]cc(CCO)c2c1,-14,1,.,.,.,.
COC(=O)c1ccc(CNC(=O)COC(=O)C2CC3C=CC2C3)cc1 (stereo unspecified),0,6,0,-17,0,.
SMILES,FAS TE block,RanGTP-Impb inh,Runt-SMMHC FRET,m-calpain inh,Runt-CBFb FRET,FAS-TE inh conf
COc1ccccc1NS(=O)(=O)c1ccc(C(=O)Nc2ncccc2O)cc1,-1,.,.,.,.,.
CC(C(=O)NCc1cccc(Cl)c1)N1C(=O)c2ccccc2C1=O (stereo unspecified),0,-2,.,.,.,.
C=CCn1c(SCc2cc([N+](=O)[O-])cc3c2OCOC3)nc2cc(C(=O)O)ccc2c1=O,83*,0,-6,16,0,77*
Cc1cccc(N2C(=O)CN(Cc3ccccc3)C2=S)c1,-1,1,.,.,.,.
CC(C)(C)c1ccc(OCCC(=O)OCC(=O)N2c3ccccc3NC(=O)C2(C)C)cc1,56*,-4,.,.,.,66*
CCCCS(=O)(=O)Nc1ccc(N2CCOCC2)c(S(=O)(=O)N2CCOCC2)c1,-5,?,.,.,.,.
O=C(Nc1cccc([N+](=O)[O-])c1)C1CC(=O)N(C2CCCCC2)C1 (stereo unspecified),18,2,2,15,2,.
Cc1c(C(=O)c2ccc(Cl)c(Cl)c2)cnc2cc3c(cc12)OCO3,21,4,-4,10,-4,.
CC(C)(C)NS(=O)(=O)c1ccc(NC(=O)CS(=O)(=O)Cc2ccccc2)cc1,5,0,.,.,.,.
O=C(c1ccccc1)c1nc2ccccc2n(CCCn2c(=O)c(C(=O)c3ccccc3)nc3ccccc32)c1=O,60*,-3,-1,-49,-7,17
C[C@]1(C(=O)NCc2cc(F)cc(C(F)(F)F)c2)C=C[C@@H](Cc2ccccc2)N1C(=O)c1ccccc1,68*,4,-10,1,-11,23
CC(C)(CNC(=O)c1ccc([N+](=O)[O-])c(Cl)c1)CNC(=O)c1ccc([N+](=O)[O-])c(Cl)c1,56*,3,10,1,1,63*
Cc1ccc([N+](=O)[O-])cc1S(=O)(=O)N(C(=O)c1ccncc1)c1ccc2oc3c(c2c1)CCCC3,72*,1,-6,4,2,26
C[C@H](NC(=O)c1nc[nH]c1C(=O)N[C@@H](CCCCNC(=O)OC(C)(C)C)C(=O)OC(C)(C)C)C(=O)OC(C)(C)C,73*,2,-5,43,-7,62*
Cc1c(C(=O)Nc2ccc(Nc3ccccc3)cc2)cccc1[N+](=O)[O-],26,0,.,.,.,.
CC(C)(C)c1ccc(/C=N/NC(=S)NC2CCCCC2)cc1,53*,-2,8,-4,0,45*
S=C(Nc1ccccc1)c1nc2ccccc2s1,16,?,-1,2,0,.
CC(C)(C)c1ccc(CSc2nnc(-c3ccccn3)n2Cc2ccco2)cc1,53*,1,-6,5,14,13
Cc1ccc(-c2cc(C(=O)N(C)CC(=O)Nc3ccccc3Br)c3ccccc3n2)o1,0,5,.,.,.,.

# Bioassay records: PubChem, several laboratories
